Measured values taken from PMC4284021 (The Journal of Pharmacy and Pharmacology, 2014).
Where “and” joins values, the source holds several entries; their conditions need not be identical. Equal values may be shown once. Entries after “also recorded” stand apart in the source; their conditions may differ. Marks after values point to notes of the source that are not given here.

Assays:
[1] = biological target: T1, cholesteryl ester transfer protein (CETP) activity (Homo sapiens, UniProt P11597); test: Serum CETP activity by fluorometric assay in healthy subjects; type: in vivo; details: for CETP activity: Mean % change from baseline (90% CI) / CETP activity: Mean % change vs placebo (90 % CI): trough (predose) day 14
T1 sequence (P11597 18-493): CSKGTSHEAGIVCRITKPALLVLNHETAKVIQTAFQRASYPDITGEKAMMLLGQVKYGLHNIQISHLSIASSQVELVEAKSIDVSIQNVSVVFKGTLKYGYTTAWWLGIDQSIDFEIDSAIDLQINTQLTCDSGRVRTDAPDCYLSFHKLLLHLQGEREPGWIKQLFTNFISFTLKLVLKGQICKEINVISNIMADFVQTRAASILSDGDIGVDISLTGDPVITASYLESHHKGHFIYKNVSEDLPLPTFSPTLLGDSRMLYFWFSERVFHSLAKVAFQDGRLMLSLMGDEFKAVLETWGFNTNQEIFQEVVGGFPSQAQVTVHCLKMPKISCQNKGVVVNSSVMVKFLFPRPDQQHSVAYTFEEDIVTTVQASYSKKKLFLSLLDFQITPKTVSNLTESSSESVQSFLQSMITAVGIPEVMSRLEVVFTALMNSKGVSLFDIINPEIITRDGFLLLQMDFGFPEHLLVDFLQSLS
How it was run: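 Serum was sampled at the pharmacokinetic time points, including pre-dose troughs, after once-daily oral dosing (10–600 mg) or placebo. CETP activity was measured by fluorometric assay and expressed as the maximum test-compound-inhibitable activity. Change from baseline was analysed with an Emax dose model (Hill coefficient 1, baseline covariate).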

[2] = system: CETP mass; test: Serum CETP mass by sandwich ELISA in healthy subjects; type: in vivo, human; details: for CETP mass: Mean % change from baseline (90% CI) / CETP mass: Mean % change vs placebo (90 % CI): trough (predose) day 14
How it was run: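 CETP mass was measured in serum by sandwich ELISA. Samples were taken at baseline and on Days 2, 7 and 14 of once-daily oral dosing (10–600 mg) or placebo.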

[3] = system: apolipoproteins (apo AI, apo AII, apo B, apo E); test: Apolipoprotein concentrations by immunoturbidimetric methods in healthy subjects; type: in vivo, human; details: day 14
How it was run: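 Healthy adults took placebo or test compound (10, 100, 300, 600 mg) as capsules once daily with a low-fat meal for 14–15 days. Apo AI, AII, B and E were measured by immunoturbidimetry on a Roche Modular analyser. Values are percent change from baseline to Day 14, including all randomized subjects given at least one dose.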

Structure (SMILES): Cc1cc(C)c2c(c1)[C@@H](N(Cc1cc(C(F)(F)F)cc(C(F)(F)F)c1)c1nnn(C)n1)CCCN2C[C@H]1CC[C@H](C(=O)O)CC1 [evacetrapib]
- CETP activity: Mean % change from baseline (90% CI) ([1]; 10 mg/day): −14.60 (−22.33, −6.87) %
- CETP activity: Mean % change vs placebo (90 % CI) ([1]; 10 mg/day): −16.08 (−23.23, −8.94) ^*** %
- trough inhibition of CETP activity ([1]; 100 mg): 65%
- CETP activity: Mean % change from baseline (90% CI) ([1]; 100 mg/day): −64.54 (−73.08, −56.00) %
- CETP activity: Mean % change vs placebo (90 % CI) ([1]; 100 mg/day): −66.02 (−78.93, −53.11) ^*** %
- trough inhibition of CETP activity ([1]; 300 mg): 84%
- CETP activity: Mean % change from baseline (90% CI) ([1]; 300 mg/day): −84.26 (−91.34, −77.18) %
- CETP activity: Mean % change vs placebo (90 % CI) ([1]; 300 mg/day): −85.74 (−97.43, −74.05) ^*** %
- trough inhibition of CETP activity ([1]; 600 mg): 91% and 91.2%
- inhibition of CETP activity compared with placebo ([1]; 600 mg, after multiple doses): 93%
- CETP activity: Mean % change from baseline (90% CI) ([1]; 600 mg/day): −91.18 (−99.71, −82.66) %
- CETP activity: Mean % change vs placebo (90 % CI) ([1]; 600 mg/day): −92.66 (−104.92, −80.41) ^*** %
- CETP activity after 2-week (336 h) washout ([1]; each dose group): returned to levels at or near baseline; also recorded: returned to baseline levels
- CETP mass: Mean % change from baseline (90% CI) ([2]; 10 mg/day): 20.18 (9.92, 30.45) %
- CETP mass: Mean % change vs placebo (90 % CI) ([2]; 10 mg/day): 20.58 (11.28, 29.88) ^*** %
- CETP mass: Mean % change from baseline (90% CI) ([2]; 100 mg/day): 95.77 (82.14, 109.41) %
- CETP mass: Mean % change vs placebo (90 % CI) ([2]; 100 mg/day): 96.17 (76.37, 115.97) ^*** %
- CETP mass: Mean % change from baseline (90% CI) ([2]; 300 mg/day): 131.72 (122.10, 141.34) %
- CETP mass: Mean % change vs placebo (90 % CI) ([2]; 300 mg/day): 132.12 (115.85, 148.38) ^*** %
- CETP mass: Mean % change from baseline (90% CI) ([2]; 600 mg/day): 145.34 (133.29, 157.39) %
- CETP mass: Mean % change vs placebo (90 % CI) ([2]; 600 mg/day): 145.73 (128.99, 162.48) ^*** %
- CETP mass approximately 2 weeks after the last dose ([2]; human, in vivo): returned to levels at or near baseline; also recorded: returned to baseline
- Apo AI: Mean % change from baseline (90% CI) ([3]; 10 mg/day): 3.53 (−2.23, 9.30) %
- Apo AI: Mean % change vs placebo (90 % CI) ([3]; 10 mg/day): 15.29 (7.74, 22.84) ^** %
- Apo AII: Mean % change from baseline (90% CI) ([3]; 10 mg/day): −1.30 (−5.34, 2.73) %
- Apo AII: Mean % change vs placebo (90 % CI) ([3]; 10 mg/day): 4.29 (−0.90, 9.48) %
- Apo B: Mean % change from baseline (90% CI) ([3]; 10 mg/day): −8.09 (−13.41, −2.77) %
- Apo B: Mean % change vs placebo (90 % CI) ([3]; 10 mg/day): −15.05 (−22.68, −7.43) ^** %
- Apo E: Mean % change from baseline (90% CI) ([3]; 10 mg/day): 19.70 (5.10, 34.30) %
- Apo E: Mean % change vs placebo (90 % CI) ([3]; 10 mg/day): 8.36 (−2.89, 19.60) %
- Ratio of apo B/apo AI: Mean % change from baseline (90% CI) ([3]; 10 mg/day): −6.87 (−12.72, −1.02) %
- Ratio of apo B/apo AI: Mean % change vs placebo (90 % CI) ([3]; 10 mg/day): −26.63 (−34.88, −18.38) ^*** %
- Apo AI: Mean % change from baseline (90% CI) ([3]; 100 mg/day): 24.61 (20.07, 29.15) %
- Apo AI: Mean % change vs placebo (90 % CI) ([3]; 100 mg/day): 36.37 (27.66, 45.08) ^*** %
- Apo AII: Mean % change from baseline (90% CI) ([3]; 100 mg/day): 8.85 (4.69, 13.02) %
- Apo AII: Mean % change vs placebo (90 % CI) ([3]; 100 mg/day): 14.44 (7.16, 21.72) ^** %
- Apo B: Mean % change from baseline (90% CI) ([3]; 100 mg/day): −17.64 (−20.84, −14.43) %
- Apo B: Mean % change vs placebo (90 % CI) ([3]; 100 mg/day): −24.60 (−31.28, −17.92) ^*** %
- Apo E: Mean % change from baseline (90% CI) ([3]; 100 mg/day): 55.81 (36.13, 75.50) %
- Apo E: Mean % change vs placebo (90 % CI) ([3]; 100 mg/day): 44.47 (14.63, 74.30) ^* %
- Ratio of apo B/apo AI: Mean % change from baseline (90% CI) ([3]; 100 mg/day): −31.84 (−35.59, −28.09) %
